Source: ChEMBL document CHEMBL4513216, “Probing the Open Global Health Chemical Diversity Library for Multistage-Active Starting Points for Next-Generation Antimalarials” (ACS Infect Dis, 2020)

Experiment: Toxicity liver stage against HepG2, at 10uM
Format: cell-based
Design: test concentration 10 uM, cell line HepG2-A16-CD81EGFP
Details: human, HepG2-A16-CD81EGFP cells; read-out: INHIBITION
Method in brief: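 Uninfected HepG2-A16-CD81EGFP cells, 3 × 10^3 per well, 1536-well, plated on prespotted compound at 10 μM final, parasite-free screening media added to match infected plates; puromycin 10 μM positive, DMSO 0.5% negative; run in parallel with 48 h PbLuc assay at 37 °C, 5% CO2; viability by CellTiter-Glo luminescence, normalized to controls.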

**Q.** Which cytotoxicity at 10 µM does the source give for `Cc1ccc(-c2c[nH]c([C@@H]3COCCN3Cc3cccnc3)n2)cc1` here?
**A.** Its cytotoxicity at 10 µM is 0.283%.

**Q.** For `O=C(NCCC1=CCCCC1)c1ccc(-n2cccc2)nc1`, which cytotoxicity at 10 µM is on record?
**A.** Its cytotoxicity at 10 µM is -1.46%.

**Q.** Which cytotoxicity at 10 µM does the source give for `CC1CN(c2ncccc2C(=O)N[C@@H]2CCCc3ccccc32)CCN1` (stereo not given in full) here?
**A.** The cytotoxicity at 10 µM was 10.7%.

**Q.** Which cytotoxicity at 10 µM does the source give for `Cc1ncnc2c1CCN(C(=O)c1cccnc1)CC2` here?
**A.** Its cytotoxicity at 10 µM is 8.36%.

**Q.** For `CN1CCN(C(=O)c2cc(-c3cnc(N4CCCC4)nc3)cn2C)CC1`, which cytotoxicity at 10 µM is on record?
**A.** Its cytotoxicity at 10 µM is -1.43%.

**Q.** With `CC(C)NC(=O)N1CCN(C(=O)NC(C)C)CC2(CNC(=O)C2)C1` as the compound, how does the cytotoxicity at 10 µM read?
**A.** The cytotoxicity at 10 µM was 3.3%.

**Q.** With `Cc1cc(O)c(OCC(=O)/N=c2/[nH]c3c(s2)CCC3)cn1` as the compound, how does the cytotoxicity at 10 µM read?
**A.** Its cytotoxicity at 10 µM is 10.4%.

**Q.** For `CS(=O)(=O)Nc1nn(Cc2ccc(F)cc2)cc1Br`, which cytotoxicity at 10 µM is on record?
**A.** Its cytotoxicity at 10 µM is 5.88%.

**Q.** For `O=C(CCn1ncc2c(Cl)cccc21)NCCCn1cccn1`, which cytotoxicity at 10 µM is on record?
**A.** Its cytotoxicity at 10 µM is 6.25%.

**Q.** With `Cc1cc(C(=O)NCc2cccs2)nc(N2CCCC2)n1` as the compound, how does the cytotoxicity at 10 µM read?
**A.** The cytotoxicity at 10 µM was -0.438%.

**Q.** For `Cc1noc(C)c1-c1cc(CCC2CN(CCC(N)=O)CCO2)ncn1` (stereo not given), which cytotoxicity at 10 µM is on record?
**A.** Its cytotoxicity at 10 µM is 6.11%.

**Q.** For `Cc1ccnn1CCC(=O)N1CCCC2(C1)NC(=O)c1ccccc1O2` (stereo not given), which cytotoxicity at 10 µM is on record?
**A.** The cytotoxicity at 10 µM was -0.776%.

**Q.** With `O=C(NC1(C(=O)NCC2CC2)CCCC1)C1Cc2cc(F)ccc2O1` (stereo not given) as the compound, how does the cytotoxicity at 10 µM read?
**A.** The cytotoxicity at 10 µM was 8%.

**Q.** For `Cc1c(NC(=O)NCCO)cccc1OC1CCCC1`, which cytotoxicity at 10 µM is on record?
**A.** Its cytotoxicity at 10 µM is -2.25%.

**Q.** Which cytotoxicity at 10 µM does the source give for `CCOCCC(=O)N(CCC#N)c1ccc(C)c(C)c1` here?
**A.** Its cytotoxicity at 10 µM is 4.06%.

**Q.** With `Cc1ccc(F)cc1C(=O)N1CCN(S(C)(=O)=O)[C@@H](C)C1` as the compound, how does the cytotoxicity at 10 µM read?
**A.** The cytotoxicity at 10 µM was -2.53%.

**Q.** Which cytotoxicity at 10 µM does the source give for `Cc1occc1CNC(=O)C1CCN(C(=O)OC(C)(C)C)C1` (stereo not given) here?
**A.** Its cytotoxicity at 10 µM is 3.67%.

**Q.** Which cytotoxicity at 10 µM does the source give for `CC(C)(C)c1noc(CN2CCN(C(=O)c3ccco3)CC2)n1` here?
**A.** The cytotoxicity at 10 µM was -15.8%.

**Q.** Which cytotoxicity at 10 µM does the source give for `Cc1ccc(CNCC2CCN(CCO)CC2)cc1` here?
**A.** The cytotoxicity at 10 µM was -6.14%.

**Q.** With `Cc1nccn1-c1cc(CNC(=O)COCC2CC2)ccn1` as the compound, how does the cytotoxicity at 10 µM read?
**A.** Its cytotoxicity at 10 µM is 2.37%.

**Q.** For `CS(=O)(=O)CCN(CC1CCCO1)C1CCCC1` (stereo not given), which cytotoxicity at 10 µM is on record?
**A.** Its cytotoxicity at 10 µM is 4.4%.

**Q.** Which cytotoxicity at 10 µM does the source give for `COCCOc1ccc(NCc2cccc3cn[nH]c23)cn1` here?
**A.** Its cytotoxicity at 10 µM is 5.04%.

**Q.** With `O=C1NCCO[C@H]2CN(C(=O)Cc3ccco3)CC[C@@H]12` as the compound, how does the cytotoxicity at 10 µM read?
**A.** Its cytotoxicity at 10 µM is -105%.

**Q.** For `O=C(c1ccnnc1)N1C[C@H](OCC2CC2)[C@H]2COC[C@H]21`, which cytotoxicity at 10 µM is on record?
**A.** Its cytotoxicity at 10 µM is 0.0658%.

**Q.** With `COCC1CC2(CCN(Cc3ccccn3)CC2)CN1C(C)C` (stereo not given) as the compound, how does the cytotoxicity at 10 µM read?
**A.** The cytotoxicity at 10 µM was -7.16%.

**Q.** With `C=C(C)COc1ccccc1C(=O)NCc1nc(C)cc(=O)[nH]1` as the compound, how does the cytotoxicity at 10 µM read?
**A.** The cytotoxicity at 10 µM was -3.7%.

**Q.** Which cytotoxicity at 10 µM does the source give for `CN1CCC(O)(CNC(=O)c2cc(COc3cccc(F)c3)[nH]n2)CC1` here?
**A.** The cytotoxicity at 10 µM was 2.91%.

**Q.** For `CCCc1nc(CN(CC)C(=O)c2ccc3ncsc3c2)no1`, which cytotoxicity at 10 µM is on record?
**A.** The cytotoxicity at 10 µM was 9.65%.

**Q.** Which cytotoxicity at 10 µM does the source give for `COc1ccc(C(C)n2ccnc2-c2cc3n(n2)CCCNC3)cc1F` (stereo not given) here?
**A.** Its cytotoxicity at 10 µM is -3.06%.

**Q.** For `Cc1ccccc1N1CCCN(C(=O)c2cn(C)c3ccccc23)CC1`, which cytotoxicity at 10 µM is on record?
**A.** Its cytotoxicity at 10 µM is -11.2%.

**Q.** For `COCCc1noc(CN2CCCCC2Cn2cccn2)n1` (stereo not given), which cytotoxicity at 10 µM is on record?
**A.** The cytotoxicity at 10 µM was -1.3%.

**Q.** Which cytotoxicity at 10 µM does the source give for `CN(C)C(=O)c1cccc(CN2CCOC(Cn3cccn3)C2)c1` (stereo not given) here?
**A.** Its cytotoxicity at 10 µM is -0.29%.

**Q.** For `COc1cc(C(=O)N2CCCC2c2noc(C(C)C)n2)on1` (stereo not given), which cytotoxicity at 10 µM is on record?
**A.** Its cytotoxicity at 10 µM is -12.4%.

**Q.** For `c1ccc(Cc2noc(CN3CCCC(Cn4cncn4)C3)n2)cc1` (stereo not given), which cytotoxicity at 10 µM is on record?
**A.** Its cytotoxicity at 10 µM is -2.38%.

**Q.** Which cytotoxicity at 10 µM does the source give for `Cc1ncc(C(=O)N2CCCC(n3cccn3)C2)s1` (stereo not given) here?
**A.** The cytotoxicity at 10 µM was -5.8%.

**Q.** Which cytotoxicity at 10 µM does the source give for `CN(C)c1cc(CNC(=O)Nc2nncs2)ccn1` here?
**A.** Its cytotoxicity at 10 µM is -20.5%.

**Q.** Which cytotoxicity at 10 µM does the source give for `Cc1nc(C)n(CC2CCCN(CCC(=O)N3CCOCC3)C2)n1` (stereo not given) here?
**A.** The cytotoxicity at 10 µM was -6.7%.

**Q.** Which cytotoxicity at 10 µM does the source give for `CC(C)C(=O)NCc1ccc(-n2cncn2)nc1` here?
**A.** The cytotoxicity at 10 µM was 0.239%.

**Q.** For `CCOCC1CN(Cc2ccccn2)Cc2nn(CC3CC3)cc21` (stereo not given), which cytotoxicity at 10 µM is on record?
**A.** Its cytotoxicity at 10 µM is -0.966%.

**Q.** Which cytotoxicity at 10 µM does the source give for `CCOC1COC2(CCN(Cc3ccco3)CC2)C1` (stereo not given) here?
**A.** The cytotoxicity at 10 µM was -2.98%.

**Q.** With `CC(C)C1COC2(CCN(Cc3ccco3)CC2)C1` (stereo not given) as the compound, how does the cytotoxicity at 10 µM read?
**A.** The cytotoxicity at 10 µM was -3.57%.

**Q.** With `Cc1nnc([C@]23COC[C@H]2CN(S(=O)(=O)c2cccnc2)C3)o1` as the compound, how does the cytotoxicity at 10 µM read?
**A.** Its cytotoxicity at 10 µM is -97.8%.

**Q.** With `O=C(c1cccnc1)N1CCC2(CC1)COC(COc1ccccn1)C2` (stereo not given) as the compound, how does the cytotoxicity at 10 µM read?
**A.** Its cytotoxicity at 10 µM is -0.735%.

**Q.** Which cytotoxicity at 10 µM does the source give for `CS(=O)(=O)NC[C@@H]1OC[C@H]2CN(C(=O)c3ccccn3)CC[C@H]21` here?
**A.** Its cytotoxicity at 10 µM is -7.47%.

**Q.** For `O=C(CC1CC1)N[C@@H]1CN(Cc2ccco2)C[C@@H]2CCCO[C@@H]21`, which cytotoxicity at 10 µM is on record?
**A.** Its cytotoxicity at 10 µM is -1.63%.
